# Assay results as given in ChEMBL document CHEMBL1123095, “Synthesis and biological activity of 6-azacadeguomycin and certain 3,4,6-trisubstituted pyrazolo[3,4-d]pyrimidine ribonucleosides” (1985).
# The source made the active and inactive calls. No cut-off for these calls is given here.
# Assays:
# Vero [1] = test: Toxicity level was reported; none; assay type: functional, cell-based; details: Chlorocebus sabaeus
# Vero [2] = test: In vitro antiviral activity against Parainfluenza type 3 was evaluated.; assay type: functional; details: Chlorocebus sabaeus, read-out: ED50 (the source's name)
# Vero [3] = test: In vitro antiviral activity against herpes simplex virus type 2 virus was evaluated.; assay type: functional; details: Chlorocebus sabaeus, read-out: ED50 (the source's name)
# Vero [4] = test: In vitro antiviral activity against measles virus was evaluated.; assay type: functional; details: Chlorocebus sabaeus, read-out: ED50 (the source's name)
# Vero [5] = test: In vitro antiviral activity against vaccinia virus was evaluated.; assay type: functional; details: Chlorocebus sabaeus, read-out: ED50 (the source's name)
# Vero [6] = test: Toxicity level was reported.; assay type: functional, Chlorocebus sabaeus
# L1210 [7] = test: In vitro inhibitory dose against L1210 leukemia cells was evaluated; Inactive at 10e-4 concentration; assay type: functional, cell-based; details: Mus musculus
# In short: (§1)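 Murine leukemia L1210 or lymphoid neoplasm P388 cells were grown in RPMI 1640 with 10% fetal bovine serum and 20 mM Hepes. Cells at 1 × 10⁵ cells/mL received filter-sterilized compound dissolved in growth medium, in duplicate at log concentrations from 1×10⁻⁷ to 1×10⁻⁴ M. After 48 h at 37 °C, cells were counted on a Coulter counter. Growth was expressed as percent of untreated control, and ID₅₀ was taken as the concentration giving 50% growth inhibition.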
# P388 [8] = test: In vitro inhibitory dose against P388 cells was evaluated; Inactive at 10e-4 concentration; assay type: functional, cell-based; details: Mus musculus; in short: as §1
# L1210 [9] = test: In vitro inhibitory dose against L1210 leukemia cells was evaluated.; assay type: functional; details: Mus musculus, read-out: ID50 (the source's name); in short: as §1
# P388 [10] = test: In vitro inhibitory dose against P388 cells was evaluated.; assay type: functional; details: Mus musculus, read-out: ID50 (the source's name); in short: as §1
# Vero [11] = test: Toxicity level was reported; None.; assay type: functional, cell-based; details: Chlorocebus sabaeus
# L1210 [12] = test: In vitro inhibitory dose against L1210 leukemia cells was evaluated; Inactive at 10^-4M; assay type: functional, cell-based; details: Mus musculus
# In short: (§2)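 L1210 murine leukemia or P388 lymphoid neoplasm cells in RPMI 1640 with 10% fetal bovine serum and 20 mM Hepes, adjusted to 1 × 10⁵ cells/mL. Compounds dissolved in medium, filter-sterilized, tested in duplicate at log concentrations 1×10⁻⁷ to 1×10⁻⁴ M. After 48 h at 37 °C, Coulter cell counts; growth as percent of untreated control; ID₅₀ is the concentration giving 50% growth inhibition.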
# P388 [13] = test: In vitro inhibitory dose against P388 cells was evaluated; Inactive at 10^-4M; assay type: functional, cell-based; details: Mus musculus; in short: as §2
# L1210 [14] = test: Percent inhibition against L1210 cell growth at concentration 10e-4 was reported; assay type: functional, Mus musculus; in short: as §2
# P388 [15] = test: Percent inhibition against P388 cell growth at concentration 10e-4 was reported; assay type: functional, Mus musculus; in short: as §2
# L1210 [16] = test: Percent inhibition against L1210 cell growth at concentration 10e-4 was reported.; assay type: functional, Mus musculus; in short: as §1
# P388 [17] = test: Percent inhibition against P388 cell growth at concentration 10e-4 was reported; Inative at 10^-4M; assay type: functional, cell-based; details: Mus musculus; in short: as §1
SMILES,EC50 (Vero [2]) [µM],EC50 (Vero [3]) [µM],EC50 (Vero [4]) [µM],EC50 (Vero [5]) [µM],Toxic level (Vero [6]) [mM],Toxic level (Vero [11]),further results
NC(=O)c1c[se]c([C@@H]2O[C@H](CO)[C@@H](O)[C@H]2O)n1,3.2,14,3.2,9.8,,,Toxic level (Vero [1]): inactive
COc1nc2c(c(Br)nn2C2O[C@H](CO)[C@@H](O)[C@H]2O)c(=O)[nH]1 (some centres undefined),> 2500,1600,> 2500,3500,2.5,,
NC(=O)c1ncn([C@@H]2O[C@H](CO)[C@@H](O)[C@H]2O)n1 [RIBAVIRIN],160,190,33,85,,,Toxic level (Vero [1]): Non-toxic
Oc1[nH]c(Br)nc2nncc1-2,> 5000,1600,> 5000,430,1.6,,
Nc1nc2c(cnn2C2O[C@H](CO)[C@@H](O)[C@H]2O)c(=O)[nH]1 (some centres undefined),> 5000,1600,,1000,,,ID50 (L1210 [7]): inactive; ID50 (P388 [8]): inactive; Toxic level (Vero [1]): inactive
N#Cc1nn(C2O[C@H](CO)[C@@H](O)[C@H]2O)c2nc(N)[nH]c(=O)c12 (some centres undefined),220,100,54,140,,None,IC50 (L1210 [9]): 22 µM; IC50 (P388 [10]): 21 µM
CSc1nc(O)c2c(C(N)=O)[nH]nc2n1,> 500,85,> 500,330,>0.5,,
NC(=O)c1[nH]nc2nc(S)nc(O)c12,390,180,> 500,,,None,
Oc1[nH]c(Br)nc2nnc(Br)c1-2,> 5000,> 500,> 5000,240,>0.05,,
Nc1nc2c(c(C(=O)O)nn2C2O[C@H](CO)[C@@H](O)[C@H]2O)c(=O)[nH]1 (some centres undefined),> 5000,> 5000,> 5000,> 5000,,None,ID50 (L1210 [12]): inactive; ID50 (P388 [13]): inactive
NC(=O)c1nn(C2O[C@H](CO)[C@@H](O)[C@H]2O)c2nc(N)[nH]c(=O)c12 (some centres undefined),> 500,> 500,> 500,> 500,,None,Inhibition (L1210 [14]): 30%; Inhibition (P388 [15]): 22%
C[S+]([O-])c1nc(O)c2c(Br)[nH]nc2n1 (centres undefined),> 5000,1200,> 5000,260,>0.5,,
NC(=S)c1nn(C2O[C@H](CO)[C@@H](O)[C@H]2O)c2nc(N)[nH]c(=O)c12 (some centres undefined),590,> 5000,65,,,None,Inhibition (L1210 [16]): 43%; ID50 (P388 [17]): inactive
Nc1nc2c(c(Br)nn2C2O[C@H](CO)[C@@H](O)[C@H]2O)c(=O)[nH]1 (some centres undefined),> 5000,180,20,76,1.6,,IC50 (L1210 [9]): 36 µM; IC50 (P388 [10]): 36 µM
